Activity calls are given as the source filed them. The rule behind the calls is not given here.
What was measured:
HepG2 [1] = experiment: Induction of apoptosis in human HepG2 cells assessed as disruption of mitochondrial membrane potential by measuring mean fluorescence intensity at 2 uM after 72 hrs by Rh123 staining based flow cytometry (reference value: 26410); assay type: functional
HepG2 [2] = experiment: Induction of apoptosis in human HepG2 cells after 72 hrs by Annexin-V-FITC/propidium iodide staining based flow cytometry; assay type: functional, cell-based
HepG2 [3] = experiment: Induction of apoptosis in human HepG2 cells assessed as formation of apoptotic bodies after 72 hrs by DAPI staining based fluorescent microscopic method; assay type: functional, cell-based
Procedure, shortened: (§1)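 HepG2 cells were plated at 4×10^3 cells/well in six-well plates and grown 12 h, then treated at 1.5, 3 or 6 µM for 72 h. Cells were washed in PBS, fixed in 4% paraformaldehyde and stained with 1 mg/mL DAPI for 1 min in the dark. Nuclei were viewed by fluorescence microscopy at 200×.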

HepG2 [4] = experiment: Induction of apoptosis in human HepG2 cells assessed as nuclear condensation at 6 uM after 72 hrs by Giemsa staining based fluorescent microscopic method; assay type: functional, cell-based
Procedure, shortened: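 HepG2 cells were seeded at 4×10^3 cells/well in 6-well plates overnight, then treated at 1.5, 3 or 6 µM for 72 h. Cells were washed in PBS, fixed in cold methanol, stained with 6% Giemsa for 5 min, rinsed with water and dried. Morphology was examined microscopically at 200×, with apoptotic cells marked in representative fields.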

BGC-823 = experiment: Potency index, ratio of cisplatin IC50 to compound IC50 for human BGC823 cells; assay type: functional
Procedure, shortened: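 Ratios were calculated from MTT IC50 values (72 h exposure, A490 read-out, n = 3). Potency index = cisplatin IC50 / compound IC50. Therapeutic index = MDCK IC50 / tumour-line IC50.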

HepG2 [5] = experiment: Induction of apoptosis in human HepG2 cells assessed as nuclear fragmentation after 72 hrs by DAPI staining based fluorescent microscopic method; assay type: functional, cell-based; procedure, shortened: as §1
HepG2 [6] = experiment: Induction of apoptosis in human HepG2 cells assessed as viable cells at 3 uM after 72 hrs by Annexin-V-FITC/propidium iodide staining based flow cytometry (reference value: 93.2%); assay type: functional; conditions: HepG2, 72 h, read-out: Activity
HepG2 [7] = experiment: Induction of apoptosis in human HepG2 cells assessed as viable cells at 4 uM after 72 hrs by Annexin-V-FITC/propidium iodide staining based flow cytometry (reference value: 93.2%); assay type: functional; conditions: HepG2, 72 h, read-out: Activity
HepG2 [8] = experiment: Induction of apoptosis in human HepG2 cells assessed as early apoptotic cells at 2 uM after 72 hrs by Annexin-V-FITC/propidium iodide staining based flow cytometry (reference value: 3.7%); assay type: functional
A549 = experiment: Antiproliferative activity against human A549 cells after 72 hrs by MTT assay; assay type: functional, cell-based; conditions: A549, 72 h
Procedure, shortened: (§2)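 MTT assay. Log-phase cells were seeded at 3×10^3 cells/well and left overnight, then exposed to serial dilutions of compound (DMSO solutions) for 72 h in RPMI 1640 with 10% heat-inactivated FBS at 37 °C, 5% CO2. MTT (5 mg/mL, 20 µL) was added for 4 h at 37 °C and the formazan dissolved in DMSO. A490 was read. % inhibition = (1 − sample OD/control OD)×100; IC50 is the 50% growth-inhibition concentration. Triplicates, n = 3 independent experiments.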

HT-29 = experiment: Antiproliferative activity against human HT-29 cells after 72 hrs by MTT assay; assay type: functional, cell-based; conditions: HT-29, 72 h; procedure, shortened: as §2
HepG2 [9] = experiment: Induction of apoptosis in human HepG2 cells assessed as disruption of mitochondrial membrane potential by measuring mean fluorescence intensity at 4 uM after 72 hrs by Rh123 staining based flow cytometry (reference value: 26410); assay type: functional
HepG2 [10] = experiment: Induction of apoptosis in human HepG2 cells assessed as necrotic cells at 4 uM after 72 hrs by Annexin-V-FITC/propidium iodide staining based flow cytometry (reference value: 0.5%); assay type: functional

`C=C(C)[C@@H]1CC[C@]2(C(=O)OCc3nc(C)c(C)nc3C)CC[C@]3(C)[C@H](CC[C@@H]4[C@@]5(C)CC[C@H](OC(=O)[C@H](C)NC(=O)CNC)C(C)(C)[C@@H]5CC[C@]43C)[C@@H]12` was tested, and the Flu intensity (HepG2 [1]) was 6416, the Activity (HepG2 [2]) was “Dose-dependent effect” and the Activity (HepG2 [3]) was “Dose-dependent effect”. For the same molecule, the Activity (HepG2 [4]) was “Active”, the “Ratio IC50” value (BGC-823) was 2 and the Activity (HepG2 [5]) was “Dose-dependent effect”. The viability at 3 µM (HepG2 [6]) was 81%, the viability at 4 µM (HepG2 [7]) was 62.2% and the Activity (HepG2 [8]) was 6.1%. It also gave an IC50 (A549) of 3250 nM, an IC50 (HT-29) of 1700 nM and a Flu intensity (HepG2 [9]) of 2147. For the same molecule, the Activity (HepG2 [10]) was 1%.
